{"data": "Published values from different studies", "target": "Serine/threonine-protein kinase 17B (STK17B, Homo sapiens, UniProt O94768)", "Residues used in one study (O94768 1-372)": "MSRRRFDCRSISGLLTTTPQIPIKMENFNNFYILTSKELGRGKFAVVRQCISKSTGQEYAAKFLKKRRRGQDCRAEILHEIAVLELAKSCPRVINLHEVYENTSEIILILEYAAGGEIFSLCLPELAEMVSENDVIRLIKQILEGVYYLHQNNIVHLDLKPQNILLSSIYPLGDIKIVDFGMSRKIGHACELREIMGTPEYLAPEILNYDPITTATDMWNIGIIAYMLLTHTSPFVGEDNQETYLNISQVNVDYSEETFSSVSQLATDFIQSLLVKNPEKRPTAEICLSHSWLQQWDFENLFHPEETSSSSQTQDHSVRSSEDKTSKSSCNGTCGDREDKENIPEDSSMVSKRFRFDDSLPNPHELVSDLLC", "note": "Each line is one published result; the experiments were not run side by side."}
{"Structure (SMILES)": "CCN1CCC2(CC1)NC(=O)c1c(c3ccc(Cl)c(Cl)c3n1C)C2C#N (racemic)", "effect on": "thermal stability", "method": "DSF", "tested at": "10 µM", "measurement": "ΔTm", "value": "1 °C"}
{"Structure (SMILES)": "Cc1nn(CC(F)(F)F)cc1Nc1ncc(Br)c(NCCCNC(=O)C2CCC2)n1", "effect on": "enzyme activity", "mode": "inhibitor", "method": "radiometric", "tested at": "1 µM", "measurement": "remaining activity", "value": "5%"}
{"Structure (SMILES)": "O=C(Nc1cccnn1)N1CC(C/C=C/c2cncc(Oc3ccc(C(F)(F)F)cn3)n2)C1", "effect on": "cell-free assay", "method": "competition with immobilised ligand", "tested at": "1 µM", "measurement": "remaining binding", "value": "100%"}
{"Structure (SMILES)": "Cc1nn(CC(F)(F)F)cc1Nc1nccc(NCc2ccc(S(N)(=O)=O)cc2)n1", "effect on": "enzyme activity", "mode": "inhibitor", "method": "radiometric", "tested at": "1 µM", "measurement": "remaining activity", "value": "92%"}
{"Structure (SMILES)": "Nc1ncnc2occ(-c3ccc(NC(=O)Nc4cc(C(F)(F)F)ccc4F)cc3)c12", "effect on": "cell-free assay", "tested at": "20 µM", "measurement": "remaining signal", "value": "94%"}
{"Structure (SMILES)": "COc1cc(Cl)c(C(=O)N[C@@H](CN[C@H]2CC[C@@H](N)CC2)Cc2ccc(C#N)cc2)cc1-c1ccc(CN[C@H](C)c2ccc(C)cc2)o1", "effect on": "enzyme activity", "mode": "inhibitor", "tested at": "1 µM", "measurement": "remaining activity", "value": "94%"}
{"Structure (SMILES)": "CN1CC(Oc2cnc(C#N)cc2-c2ccn3nc(NC(=O)C4CC4)cc3c2)C1", "effect on": "enzyme activity", "mode": "inhibitor", "tested at": "1 µM", "measurement": "inhibition", "value": "-4%"}
{"Structure (SMILES)": "O=C(CSc1nc2nccnc2c(=O)n1CCc1ccccc1)Nc1nccs1", "effect on": "enzyme activity", "mode": "inhibitor", "tested at": "10 µM", "measurement": "inhibition", "value": "11%"}
{"Structure (SMILES)": "Cc1nn(CC(F)(F)F)cc1Nc1ncc(Br)c(NCCc2cnc[nH]2)n1", "effect on": "enzyme activity", "mode": "inhibitor", "method": "radiometric", "tested at": "1 µM", "measurement": "remaining activity", "value": "12%"}
{"Structure (SMILES)": "Cc1ccc(C(=O)Nc2ccc(CN3CCN(C)CC3)c(C(F)(F)F)c2)cc1C#Cc1cnc2cccnn12", "effect on": "enzyme activity", "tested at": "23.5 nM", "measurement": "remaining activity", "value": "100%"}
{"Structure (SMILES)": "Cc1nc(N2CC[C@@H](O)C2)ncc1-c1cc(C(F)(F)F)cc2[nH]ncc12", "effect on": "cell-free assay", "method": "competition with immobilised ligand", "tested at": "1 µM", "measurement": "remaining binding", "value": "99%"}
{"Structure (SMILES)": "NS(=O)(=O)c1ccc(CNc2nc(Nc3cccc(NC(=O)N4CCCC4)c3)ncc2Br)cc1", "effect on": "enzyme activity", "mode": "inhibitor", "method": "radiometric", "tested at": "1 µM", "measurement": "remaining activity", "value": "23%"}
{"Structure (SMILES)": "C[C@H](NC(=O)c1cnc2n1[C@](C)(Cc1ccc(C#N)cc1)C(=O)N2c1cc(Cl)c(F)c(Cl)c1)C(=O)NC1(c2ccccn2)CC1", "effect on": "cell-free assay", "method": "competition with immobilised ligand", "tested at": "1 µM", "measurement": "remaining binding", "value": "100%"}
{"Structure (SMILES)": "CS(=O)(=O)Nc1cccc(-c2csc(NC(=O)CSc3nc4nccnc4c(=O)n3CCc3ccccc3)n2)c1", "effect on": "enzyme activity", "mode": "inhibitor", "tested at": "10 µM", "measurement": "inhibition", "value": "4%"}
